Laboratory results reported in article PMC6944734 (Alzheimer's & Dementia : Translational Research & Clinical …, 2019).

System: primary mouse neuronal cultures
Assay: Synaptic recordings
Format: cell-based
Conditions: compared with the control
In short: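 Primary neurons from E18 mouse embryos plated at 10 K per well on coverslips. At DIV 11–13, sister coverslips from the same pups were treated 24 or 72 h before recording with DMSO (n = 4), γ-secretase inhibitor DAPT (n = 5) or test compound (n = 4), and all recorded the same day. Spontaneous miniature events analysed for frequency, interevent interval, amplitude and decay. Access resistance 2–14 MΩ.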

SMILES: C[C@H](NC(=O)Cc1cc(F)cc(F)c1)C(=O)N[C@H](C(=O)OC(C)(C)C)c1ccccc1 [difluorphenacetyl-alanyl phenylglycine t-butyl ester]
- Single quantum (amplitudes below 20 pA) and multiquantal (~35–45 pA) releases: significantly more
